Laboratory results from article PMC6361391 (Chemical communications (Cambridge, England), 2017).
Converted amounts (≈) assume the structure as drawn. Where a SMILES comes first, the peptide text is derived from it. Bridges are numbered along the chain shown (N, C = ends). [ ]: non-standard residue; d: D form. d(aIle) = CC[C@H](C)[C@@H](N)C(=O)O; dNMeF = CN[C@H](Cc1ccccc1)C(=O)O

How the values were obtained:
[1] = tested on: Staphylococcus aureus ATCC 29213; format: cell-based
[2] = tested on: Staphylococcus epidermidis ATCC 14990; format: cell-based
[3] = tested on: Streptococcus salivarius ATCC 13419; format: cell-based
[4] = tested on: Enterococcus durans ATCC 6056; format: cell-based
[5] = tested on: Bacillus subtilis ATCC 6051; format: cell-based
[6] = tested on: Escherichia coli ATCC 10798; format: cell-based
[7] = tested on: Gram-positive bacteria; assay: MIC assays, overall activity across the Gram-positive bacteria; format: cell-based; settings: overall grade (good, moderate, poor) from the MIC assays
Procedure, shortened: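 Five Gram-positive species, with E. coli as a Gram-negative negative control and the parent natural antibiotic as a positive control. The test compound was tested at 32, 16, 8, 4, 2, 1, 0.5 and 0.25 μg/mL (final), diluted from a 10 mg/mL stock in sterilized DMSO. Minimum inhibitory concentration was the read-out.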

[8] = format: physicochemical; settings: pH 7.4
[9] = cited from earlier work

Molecule: CC[C@H](C)[C@H](NC(=O)[C@H](NC(=O)[C@@H](CCC(N)=O)NC(=O)[C@H](CO)NC(=O)[C@H](C)NC(=O)[C@@H](Cc1ccccc1)NC)[C@@H](C)CC)C(=O)N[C@@H](CO)C(=O)N[C@H]1C(=O)N[C@@H](C)C(=O)N[C@@H](CCCCN)C(=O)N[C@@H]([C@@H](C)CC)C(=O)O[C@H]1C [Ala2,Lys10-teixobactin] (H-[dNMeF]AS[dQ][d(aIle)]IS[dT]AKI; ester 8-C)
- MIC, Staphylococcus aureus ATCC 29213 [1]: >32 µg/mL
- MIC, Staphylococcus epidermidis ATCC 14990 [2]: 32 µg/mL (≈ 27.2 µM)
- MIC, Streptococcus salivarius ATCC 13419 [3]: 32 µg/mL (≈ 27.2 µM)
- MIC, Enterococcus durans ATCC 6056 [4]: >32 µg/mL
- MIC, Bacillus subtilis ATCC 6051 [5]: 32 µg/mL (≈ 27.2 µM)
- MIC, Escherichia coll ATCC 10798 [6]: >32 µg/mL
- antibiotic activity [7]: poor
- solubility in PBS buffer [8]: good

Molecule: CC[C@H](C)[C@H](NC(=O)[C@@H](Cc1ccccc1)NC)C(=O)N[C@@H](C)C(=O)N[C@H](CCC(N)=O)C(=O)N[C@@H](C(=O)N[C@H](C(=O)N[C@@H](CO)C(=O)N[C@H]1C(=O)N[C@@H](C)C(=O)N[C@@H](CCCCN)C(=O)N[C@@H]([C@@H](C)CC)C(=O)O[C@H]1C)[C@@H](C)CC)[C@@H](C)CC [Ala3,Lys10-teixobactin] (H-[dNMeF]IA[dQ][d(aIle)]IS[dT]AKI; ester 8-C)
- MIC, Staphylococcus aureus ATCC 29213 [1]: 0.5 µg/mL (≈ 0.416 µM)
- MIC, Staphylococcus epidermidis ATCC 14990 [2]: 1 µg/mL (≈ 0.833 µM)
- MIC, Streptococcus salivarius ATCC 13419 [3]: 0.5 µg/mL (≈ 0.416 µM)
- MIC, Enterococcus durans ATCC 6056 [4]: 4 µg/mL (≈ 3.33 µM)
- MIC, Bacillus subtilis ATCC 6051 [5]: 1 µg/mL (≈ 0.833 µM)
- MIC, Escherichia coll ATCC 10798 [6]: >32 µg/mL
- antibiotic activity [7]: good

Molecule: CC[C@H](C)[C@H](NC(=O)[C@@H](Cc1ccccc1)NC)C(=O)N[C@@H](CO)C(=O)N[C@H](CCC(N)=O)C(=O)N[C@@H](C(=O)N[C@@H](C)C(=O)N[C@@H](CO)C(=O)N[C@H]1C(=O)N[C@@H](C)C(=O)N[C@@H](CCCCN)C(=O)N[C@@H]([C@@H](C)CC)C(=O)O[C@H]1C)[C@@H](C)CC [Ala6,Lys10-teixobactin] (H-[dNMeF]IS[dQ][d(aIle)]AS[dT]AKI; ester 8-C)
- MIC, Staphylococcus aureus ATCC 29213 [1]: >32 µg/mL
- MIC, Staphylococcus epidermidis ATCC 14990 [2]: >32 µg/mL
- MIC, Streptococcus salivarius ATCC 13419 [3]: >32 µg/mL
- MIC, Enterococcus durans ATCC 6056 [4]: >32 µg/mL
- MIC, Bacillus subtilis ATCC 6051 [5]: >32 µg/mL
- MIC, Escherichia coll ATCC 10798 [6]: >32 µg/mL
- antibiotic activity [7]: poor
- solubility in PBS buffer [8]: good

Molecule: CC[C@H](C)[C@H](NC(=O)[C@@H](Cc1ccccc1)NC)C(=O)N[C@@H](CO)C(=O)N[C@H](CCC(N)=O)C(=O)N[C@@H](C(=O)N[C@H](C(=O)N[C@@H](C)C(=O)N[C@H]1C(=O)N[C@@H](C)C(=O)N[C@@H](CCCCN)C(=O)N[C@@H]([C@@H](C)CC)C(=O)O[C@H]1C)[C@@H](C)CC)[C@@H](C)CC [Ala7,Lys10-teixobactin] (H-[dNMeF]IS[dQ][d(aIle)]IA[dT]AKI; ester 8-C)
- MIC, Staphylococcus aureus ATCC 29213 [1]: >32 µg/mL
- MIC, Staphylococcus epidermidis ATCC 14990 [2]: 32 µg/mL (≈ 26.7 µM)
- MIC, Enterococcus durans ATCC 6056 [4]: >32 µg/mL
- MIC, Bacillus subtilis ATCC 6051 [5]: 32 µg/mL (≈ 26.7 µM)
- MIC, Escherichia coll ATCC 10798 [6]: >32 µg/mL
- antibiotic activity [7]: poor
- solubility in PBS buffer [8]: good

Molecule: CC[C@H](C)[C@H](NC(=O)[C@@H](Cc1ccccc1)NC)C(=O)N[C@@H](CO)C(=O)N[C@H](CCC(N)=O)C(=O)N[C@@H](C(=O)N[C@H](C(=O)N[C@@H](CO)C(=O)N[C@H]1C(=O)N[C@@H](C)C(=O)N[C@@H](C)C(=O)N[C@@H]([C@@H](C)CC)C(=O)O[C@H]1C)[C@@H](C)CC)[C@@H](C)CC [Ala10-teixobactin]
- MIC, Staphylococcus aureus ATCC 29213 [1]: 1 µg/mL (≈ 0.863 µM)
- MIC, Staphylococcus epidermidis ATCC 14990 [2]: 4 µg/mL (≈ 3.45 µM)
- MIC, Streptococcus salivarius ATCC 13419 [3]: 1 µg/mL (≈ 0.863 µM)
- MIC, Enterococcus durans ATCC 6056 [4]: 8 µg/mL (≈ 6.9 µM)
- MIC, Escherichia coll ATCC 10798 [6]: >32 µg/mL
- antibiotic activity [7]: moderate

Molecule: CC[C@H](C)[C@H](NC(=O)[C@@H](Cc1ccccc1)NC)C(=O)N[C@@H](CO)C(=O)N[C@H](C)C(=O)N[C@@H](C(=O)N[C@H](C(=O)N[C@@H](CO)C(=O)N[C@H]1C(=O)N[C@@H](C)C(=O)N[C@@H](CCCCN)C(=O)N[C@@H]([C@@H](C)CC)C(=O)O[C@H]1C)[C@@H](C)CC)[C@@H](C)CC [D-Ala4,Lys10-teixobactin] (H-[dNMeF]IS[dA][d(aIle)]IS[dT]AKI; ester 8-C)
- MIC, Staphylococcus aureus ATCC 29213 [1]: 1 µg/mL (≈ 0.862 µM)
- MIC, Staphylococcus epidermidis ATCC 14990 [2]: 4 µg/mL (≈ 3.45 µM)
- MIC, Streptococcus salivarius ATCC 13419 [3]: 2 µg/mL (≈ 1.72 µM)
- MIC, Bacillus subtilis ATCC 6051 [5]: 4 µg/mL (≈ 3.45 µM)
- MIC, Escherichia coll ATCC 10798 [6]: >32 µg/mL
- antibiotic activity [7]: moderate
- solubility in PBS buffer [8]: good

Molecule: CC[C@H](C)[C@H](NC(=O)[C@@H](C)NC(=O)[C@@H](CCC(N)=O)NC(=O)[C@H](CO)NC(=O)[C@@H](NC(=O)[C@@H](Cc1ccccc1)NC)[C@@H](C)CC)C(=O)N[C@@H](CO)C(=O)N[C@H]1C(=O)N[C@@H](C)C(=O)N[C@@H](CCCCN)C(=O)N[C@@H]([C@@H](C)CC)C(=O)O[C@H]1C [D-Ala5,Lys10-teixobactin] (HELM PEPTIDE1{[CN[C@H](Cc1ccccc1)C(=O)[*:2]].I.S.[dQ].[dA].I.S.[C[C@H](O[*:3])[C@@H](N[*:1])C(=O)[*:2]].A.K.I}$PEPTIDE1,PEPTIDE1,8:R3-11:R2$$$V2.0)
- MIC, Staphylococcus aureus ATCC 29213 [1]: >32 µg/mL
- MIC, Enterococcus durans ATCC 6056 [4]: >32 µg/mL
- MIC, Escherichia coll ATCC 10798 [6]: >32 µg/mL
- antibiotic activity [7]: poor
- solubility in PBS buffer [8]: good

Molecule: CC[C@H](C)[C@H](NC(=O)[C@@H](Cc1ccccc1)NC)C(=O)N[C@@H](CO)C(=O)N[C@H](CCC(N)=O)C(=O)N[C@@H](C(=O)N[C@H](C(=O)N[C@@H](CO)C(=O)N[C@H]1C(=O)N[C@@H](C)C(=O)N[C@@H](CCCCN)C(=O)N[C@@H](C)C(=O)O[C@H]1C)[C@@H](C)CC)[C@@H](C)CC [Lys10,Ala11-teixobactin] (H-[dNMeF]IS[dQ][d(aIle)]IS[dT]AKA; ester 8-C)
- MIC, Staphylococcus aureus ATCC 29213 [1]: 4 µg/mL (≈ 3.41 µM)
- MIC, Staphylococcus epidermidis ATCC 14990 [2]: 8 µg/mL (≈ 6.81 µM)
- MIC, Streptococcus salivarius ATCC 13419 [3]: 2 µg/mL (≈ 1.7 µM)
- MIC, Enterococcus durans ATCC 6056 [4]: >32 µg/mL
- MIC, Bacillus subtilis ATCC 6051 [5]: 8 µg/mL (≈ 6.81 µM)
- MIC, Escherichia coll ATCC 10798 [6]: >32 µg/mL
- antibiotic activity [7]: moderate
- solubility in PBS buffer [8]: good

Molecule: CC[C@H](C)[C@H](NC(=O)[C@@H](Cc1ccccc1)NC)C(=O)N[C@@H](CO)C(=O)N[C@H](CCC(N)=O)C(=O)N[C@@H](C(=O)N[C@H](C(=O)N[C@@H](CO)C(=O)N[C@H]1C(=O)N[C@@H](C)C(=O)N[C@@H](CCCCN)C(=O)N[C@@H]([C@@H](C)CC)C(=O)O[C@H]1C)[C@@H](C)CC)[C@@H](C)CC [Lys10-teixobactin]
- MIC, Staphylococcus aureus ATCC 29213 [1]: 0.5 µg/mL (≈ 0.411 µM)
- MIC, Staphylococcus epidermidis ATCC 14990 [2]: 0.5 to 1 µg/mL
- MIC, Streptococcus salivarius ATCC 13419 [3]: 0.5 µg/mL (≈ 0.411 µM)
- MIC, Enterococcus durans ATCC 6056 [4]: 2 µg/mL (≈ 1.64 µM)
- MIC, Bacillus subtilis ATCC 6051 [5]: 1 µg/mL (≈ 0.822 µM)
- MIC, Escherichia coll ATCC 10798 [6]: >32 µg/mL
- antibiotic activity [7]: good
- MIC values reported previously ([9]; earlier report of the same group): 0.25 to 1 µg/mL

Molecule: CC[C@H](C)[C@H](NC(=O)[C@@H](C)NC)C(=O)N[C@@H](CO)C(=O)N[C@H](CCC(N)=O)C(=O)N[C@@H](C(=O)N[C@H](C(=O)N[C@@H](CO)C(=O)N[C@H]1C(=O)N[C@@H](C)C(=O)N[C@@H](CCCCN)C(=O)N[C@@H]([C@@H](C)CC)C(=O)O[C@H]1C)[C@@H](C)CC)[C@@H](C)CC [N-Me-D-Ala1,Lys10-teixobactin]
- MIC, Staphylococcus aureus ATCC 29213 [1]: >32 µg/mL
- MIC, Staphylococcus epidermidis ATCC 14990 [2]: >32 µg/mL
- MIC, Streptococcus salivarius ATCC 13419 [3]: >32 µg/mL
- MIC, Enterococcus durans ATCC 6056 [4]: >32 µg/mL
- MIC, Bacillus subtilis ATCC 6051 [5]: >32 µg/mL
- MIC, Escherichia coll ATCC 10798 [6]: >32 µg/mL
- antibiotic activity [7]: poor
- solubility in PBS buffer [8]: good

Molecule: Lys3,Arg10-teixobactin
- antibiotic activity ([9]; lysine scan of Arg10-teixobactin): active

Molecule: lipobactin
- loss in activity relative to Arg10-teixobactin ([9]; residues 1 to 5 replaced with a dodecanoyl group): two- to fourfold loss in activity
